Laboratory results: ChEMBL document CHEMBL2406992, “Validation of inhibitors of an ABC transporter required to transport lipopolysaccharide to the cell surface in Escherichia coli” (2013)
In brackets after ≈: the same amount, converted by molar mass. Activity calls are given as the source filed them. No cut-off for these calls is given here.

Key:
Escherichia coli [1] = test: Antibacterial activity against Escherichia coli MC4100 assessed as growth inhibition after 24 hrs by microdilution method; assay type: functional; conditions: MC4100, 24 h
Escherichia coli [2] = test: Antibacterial activity against Escherichia coli NR698 assessed as growth inhibition after 24 hrs by microdilution method; assay type: functional; conditions: NR698, 24 h
Escherichia coli [3] = test: Inhibition of Escherichia coli MC4100 His6-tagged LptB overexpressed in Escherichia coli BL21 (deltaDE3) assessed as inorganic phosphate release at 100 uM after 5 mins by molybdate method
Method in brief: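 Single-point assay. Purified His-LptB (7 μM) in 50 mM Tris-HCl pH 8.0, 500 mM NaCl, 10% glycerol was preincubated 5 min at 25 °C with 100 μM inhibitor (2% DMSO final). Started with 1 mM ATP at 25 °C and quenched in the linear range with 12% SDS. Released phosphate was read by molybdate absorbance, relative to a DMSO control.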

Escherichia coli [4] = test: Inhibition of Escherichia coli MC4100 LptBFGC overexpressed in Escherichia coli BL21 (deltaDE3) assessed as inorganic phosphate release at 100 uM after 5 mins by molybdate method
Method in brief: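 Detergent-purified LptBFGC, 0.2 μM in 50 mM Tris-HCl pH 8.0, 500 mM NaCl, 10% glycerol, 0.05% DDM. Preincubated 5 min at 25 °C with 100 μM inhibitor (2% DMSO final). Reaction started with 0.5 mM ATP at 25 °C and stopped in the linear range with 12% SDS. Phosphate was measured by modified molybdate method, relative to uninhibited DMSO control.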

Escherichia coli [5] = test: Selectivity ratio of IC50 for Escherichia coli MC4100 LptBFGC to IC50 for Escherichia coli MC4100 His6-tagged LptB
Escherichia coli [6] = test: Inhibition of Escherichia coli MC4100 LptBFGC overexpressed in Escherichia coli BL21 (deltaDE3) assessed as inorganic phosphate release after 5 mins by molybdate method
Method in brief: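 LptBFGC was expressed from an LptCAB-His6 plasmid in BL21(λDE3) (50 μM IPTG, 2 h, 37 °C) and purified in DDM. Assayed at 0.2 μM in 50 mM Tris-HCl pH 8.0, 500 mM NaCl, 10% glycerol, 0.05% DDM. Varying inhibitor (2% DMSO) was preincubated 5 min at 25 °C, then ATP was added. Quenched in the linear range with SDS. Molybdate phosphate read-out, normalized to DMSO.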

Escherichia coli [7] = test: Inhibition of Escherichia coli MC4100 His6-tagged LptB overexpressed in Escherichia coli BL21 (deltaDE3) assessed as inorganic phosphate release after 5 mins by molybdate method
Method in brief: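 His-tagged LptB, Ni-NTA and size-exclusion purified, at 7 μM in 50 mM Tris-HCl pH 8.0, 500 mM NaCl, 10% glycerol. Varied inhibitor concentrations (DMSO, 2% final) were preincubated 5 min at 25 °C, then ATP was added at 25 °C. Stopped within the linear range with an equal volume of 12% SDS. Phosphate was read by modified molybdate absorbance and normalized to the DMSO control.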

MIC (Escherichia coli [1]) [µM] | MIC (Escherichia coli [2]) [µM] | inhibition (Escherichia coli [3]) | inhibition (Escherichia coli [4]) | Ratio IC50 (Escherichia coli [5]) | inhibition (Escherichia coli [6]) | inhibition (Escherichia coli [7]) | SMILES
> 100 | 100 (≈ 53.4 µg/mL) | Active | Active |  |  |  | O=C1NC(=O)c2c1c(-c1ccccc1Cl)cc1c2c2cc(O)c(OCCCN3CCCC3)cc2n1CCO
> 100 | 12.5 (≈ 5.09 µg/mL) | Active | Active |  |  |  | O=C1NC(=O)c2c1c(-c1ccccc1Br)cc1[nH]c3ccc(O)cc3c21
> 100 | 50 (≈ 27.6 µg/mL) | Active | Active |  |  |  | Cn1c2cc(S(=O)(=O)CCCN3CCCC3)c(O)cc2c2c3c(c(-c4ccccc4Cl)cc21)C(=O)NC3=O
> 100 | 100 (≈ 50.4 µg/mL) | Active | Active |  |  |  | Cn1c2cc(OCCCN3CCCC3)c(O)cc2c2c3c(c(-c4ccccc4Cl)cc21)C(=O)NC3=O
> 100 | 12.5 (≈ 4.97 µg/mL) |  |  | 6 | Dose-dependent effect | Dose-dependent effect | O=C1NC(=O)c2c1c(-c1c(Cl)cccc1Cl)cc1[nH]c3ccc(O)cc3c21
> 100 | 25 (≈ 9.36 µg/mL) | Active | Active |  |  |  | CSc1ccccc1-c1cc2[nH]c3ccc(O)cc3c2c2c1C(=O)NC2=O
> 100 | 25 (≈ 11.9 µg/mL) | Active | Active |  |  |  | CN(C)CCCOc1cc2c(cc1O)c1c3c(c(-c4ccccc4Cl)cc1n2C)C(=O)NC3=O
> 100 | 25 (≈ 9.07 µg/mL) |  |  |  |  |  | O=C1NC(=O)c2c1c(-c1ccccc1Cl)cc1[nH]c3ccc(O)cc3c21
